Rows were chosen to be rich in hits. Some 2.6% of all compounds tested hit in one or more screens of this group.
MEKK3 PB1 HTS: raises or lowers MEK5 binding to the human MEKK3 PB1 domain | binding response (% of control), % at 10 µM | actives 1.4% (n = 290,000) | bead-based flow cytometry, Alexa488-MEK5 binding to MEKK3; actives lie on both sides; 0 = blocked by unlabeled MEK5, 100 = vehicle;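 active = binding response more than 3 SD above or below the average of its plate-row segment, actives on both sides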;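 note: Alexa488 bead fluorescence after subtracting the streptavidin-only scavenger bead signal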
Target sequence (Q99759 whole entry, looked up, the tested form may be a part): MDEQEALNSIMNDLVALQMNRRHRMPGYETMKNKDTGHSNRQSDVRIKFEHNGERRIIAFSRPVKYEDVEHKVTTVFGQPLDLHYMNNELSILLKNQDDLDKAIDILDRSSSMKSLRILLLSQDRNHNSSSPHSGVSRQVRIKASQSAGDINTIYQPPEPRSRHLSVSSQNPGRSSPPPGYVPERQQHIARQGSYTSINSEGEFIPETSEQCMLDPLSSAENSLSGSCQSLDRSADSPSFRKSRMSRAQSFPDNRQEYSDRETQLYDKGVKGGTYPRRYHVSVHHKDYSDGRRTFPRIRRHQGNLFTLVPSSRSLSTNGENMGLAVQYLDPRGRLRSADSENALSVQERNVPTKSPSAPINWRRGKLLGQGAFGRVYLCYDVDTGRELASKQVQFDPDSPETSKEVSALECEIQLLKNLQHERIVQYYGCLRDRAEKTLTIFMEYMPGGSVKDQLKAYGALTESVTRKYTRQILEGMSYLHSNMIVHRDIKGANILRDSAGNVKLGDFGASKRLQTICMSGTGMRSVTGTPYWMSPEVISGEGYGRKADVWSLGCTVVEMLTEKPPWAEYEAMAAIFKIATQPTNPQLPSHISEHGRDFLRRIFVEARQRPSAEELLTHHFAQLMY
Lipid droplet: modulators of hepatic lipid droplet formation; inhibition, % at 6.5 µM; actives 0.4% (n = 240,000); AML12 mouse hepatocytes, oleate lipid droplets, BODIPY imaging;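 active = lipid droplet intensity inhibited by at least 50%, with more than 500 cells counted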
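Material: mouse AML12 hepatocyte cell line, fixed after treatment; Timing: compound with oleate, overnight; Technique: high-content imaging of BODIPY-stained droplets and DAPI nuclei; Probe or stimulus: oleate, 100 µM final; Dosing: compound at 6.5 µM only.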
MEKK2mut PB1 HTS: signal of MEK5 binding to mutant human MEKK2 PB1 domain; bead flow cytometry, Alexa488-MEK5 binding to MEKK2 mutant; percent response, % at 10 µM; actives 0.35% (n = 290,000); in the data active = percent response above about 24%, passing the limit was not always enough
MEKK2 WT-MEK5: raises or lowers MEK5 binding to wildtype human MEKK2 PB1 domain; binding response (% of control), % at 10 µM; actives 1.1% (n = 290,000); Q9Y2U5; AID 1531; bead flow cytometry, Alexa488-MEK5 binding to MEKK2 WT; actives lie on both sides; in the data active = binding response below about 67% or above about 130%
MEKK2wt confirm: raises or lowers MEK5 binding to wildtype human MEKK2, retest | actives 2.4% (n = 5,900) | bead flow cytometry, Alexa488-MEK5 binding to MEKK2 WT; actives lie on both sides | shares compounds with MEKK3 PB1 HTS | binding response (% of control), % at 10 µM; in the data active = binding response below about 16% or above about 210%; inactive = in between
MEKK2mut-MEK5: signal of MEK5 binding to mutant human MEKK2, retest; actives 2% (n = 5,900); shares compounds with MEKK3 PB1 HTS; AID 1893; bead flow cytometry, Alexa488-MEK5 binding to MEKK2 mutant; percent response, % at 10 µM; in the data active = percent response mostly above about 71%, no sharp cut-off; inactive = mostly below about 38%;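 note: higher means compound restores mutant binding toward wildtype level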
MEKK3-MEK5 inh: confirmation of inhibitors of MEK5 binding to human MEKK3; shares compounds with MEKK3 PB1 HTS; bead flow cytometry, Alexa488-MEK5 binding to MEKK3; hits give low values; binding response (% of control), % at 10 µM; actives 1.8% (n = 5,900); AID 1894;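 active = binding response below 72% of control, or above a set upper limit, though filed actives all read lower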;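 note: lower values mean stronger disruption of MEK5 binding to MEKK3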
Numbers stand for hits; - = inactive; . = not tested or not shown; [ ] = dose if it differs, or a comment.

SMILES	MEKK3 PB1 HTS	Lipid droplet	MEKK2mut PB1 HTS	MEKK2 WT-MEK5	MEKK2wt confirm	MEKK2mut-MEK5	MEKK3-MEK5 inh
O=Cc1cnc(N2CCN(Cc3ccccc3)CC2)s1	68.0[inhibitor]	-	-	-	-	-	-
COc1cc(OC)c2c(-c3ccccc3)cc(=O)oc2c1C(CCN1CCCC(C)C1)c1ccc(N(C)C)cc1 (configuration not stated)	-	-	41	222	-	-	-
O=C(NNC(=S)NC(=O)c1cccnc1)c1ccc(F)cc1	-	-	-	-	.	.	.
COc1cccc(Nc2c3c(nc4c(-c5ccccc5)c(C)nn24)CCC3)c1	132	-	-	-	-	-	56
CC(Nc1nc(-c2ccccc2)nc2ccccc12)c1ccccc1 (configuration not stated)	-	-	-	-	.	.	.
Cc1nn(CC(=O)c2ccccc2)c(=O)c2nn(-c3ccccc3F)c(C)c12	-	-	-	-	.	.	.
CCc1cc(C(=O)Nc2ncccc2O)sc1C	-	-	-	-	.	.	.
COc1ccc(S(=O)(=O)c2ccc(OC)c(OC)c2)cc1OC	-	.	-	-	.	.	.
CC(C(=O)O)n1c(-c2ccn[nH]2)n[nH]c1=S (configuration not stated)	-	-	-	-	.	.	.
COc1ccc(/C=C2\CCc3ccccc3C2=O)cc1O	-	-	-	-	.	.	.
CCOc1cc(N2CCOCC2)c(OCC)cc1NC(=O)CN1C(=O)NC(Cc2ccccc2)C1=O (configuration not stated)	-	-	-	-	.	.	.
O=C(CSc1nnc(-c2ccccc2)n1C1CCCCC1)N1CCCC1	74[inhibitor]	-	-	-	-	-	-
CC(=O)c1cc(-c2ccccc2)n(CCC(=O)NC(C)(C)C)c1C	25.0[inhibitor]	-	-	36.0[inhibitor]	-	-	-
O=C(CCN1CCC(c2ccccc2)C1)c1cccs1 (configuration not stated)	81[inhibitor]	.	-	-	-	-	-
C=CCOc1ccc(/C=C2\N=C(C)OC2=O)cc1OC	61.0[inhibitor]	-	-	53.0[inhibitor]	-	-	-
O=C(Nc1ccccc1N1CCOCC1)c1ccc(Cl)nc1	72[inhibitor]	-	-	-	-	-	-
O=C(c1ccccc1)N1CCSC1=S	-	.	-	-	.	.	.
Cc1[nH]nc2c1C1(CCC3(CC1)OCCO3)C(C#N)=C(N)O2	1.0[inhibitor]	-	-	-3.0[inhibitor]	-	-	-
CCOC(=O)Cc1c(C)nc2c(-c3ccccc3OC)c(C)nn2c1C	-	.	-	-	.	.	.
COc1ccc(C(=O)NCC(=O)OCC(=O)Nc2cc(OC)ccc2OC)cc1	-	-	-	-	.	.	.
O=C(N1CCCCC1)N1CCN(S(=O)(=O)c2ccc(Cl)cc2)CC1	-	-	-	-	.	.	.
CC(=O)Nc1ccc(OC(=O)c2c(-c3ccccc3Cl)noc2C)cc1	144	-	-	-	-	-	-
CC(C)(C)NC(=O)C(=O)NCCC1=CCCCC1	-	-	-	-	.	.	.
CCC(C)(C)c1ccc(OCCCC[n+]2cccc(C)c2)c(C(C)(C)CC)c1	-	-	-	191	-	81	-
O=C(CN(C(=O)CCC(=O)Nc1nccs1)c1ccc(F)cc1)NCCc1ccccc1	-	-	-	-	.	.	.
SMILES	MEKK3 PB1 HTS	Lipid droplet	MEKK2mut PB1 HTS	MEKK2 WT-MEK5	MEKK2wt confirm	MEKK2mut-MEK5	MEKK3-MEK5 inh
Cc1ccc(S(=O)(=O)NCCc2cccs2)cc1	128.0	-	-	-	-	-	-
CC(=O)Nc1ccc(OCC(O)Cn2c3ccccc3c3ccccc32)c(C)c1 (configuration not stated)	-	.	-	-	.	.	.
CC(=O)Nc1cc(C(=O)N(C)Cc2ccco2)ccc1Sc1ccc(Cl)cc1	142	-	-	-	-	-	-
CCn1c(C)nc2cc(C(=O)NNC(=S)Nc3ccc(OC)cc3)ccc21	-	-	-	-	.	.	.
CC(=O)NS(=O)(=O)c1ccc(NC(=S)NC(=O)COc2ccccc2C)cc1	139	-	-	-	-	-	-
Cc1ccc(-c2nn(-c3cc(N4CCNCC4)ccc3[N+](=O)[O-])c(=O)c3ccccc23)cc1	-	-	-	145.0	-	-	-
CCCCN(CC)CCNC(=O)c1nn(-c2ccc(OC)cc2)c(=O)c2c1c1ccccc1n2C	-	-	-	144.0	-	-	-
COc1cc(/C=N/N=C(N)N)ccc1OCc1ccc(Cl)cc1	-	-	69.0	230.0	-	-	-
O=C(Cc1coc(-c2ccc(F)cc2)n1)Nc1ccccc1	2.0[inhibitor]	-	-	2.0[inhibitor]	-	-	-
COc1ccc(CCNc2cc(C)nc3c(-c4ccc(Cl)cc4)cnn23)cc1OC	136.0	-	-	-	-	-	-
Cc1ccc(NC(=O)C2CCCO2)cc1[N+](=O)[O-] (configuration not stated)	-	-	-	-	.	.	.
CC(=O)Nc1ccc(/C=C2\CCc3ccccc3C2=O)cc1	-	-	-	-	.	.	.
Cc1ccc(C(=O)NN2C(=O)C3C4c5ccccc5C(c5ccccc54)C3C2=O)cc1 (configuration not stated)	129.0	-	-	-	-	-	-
COc1ccc(C(CCN2CCCC2)c2c(OC)cc(OC)c3c(-c4ccccc4)cc(=O)oc23)cc1 (configuration not stated)	-	-	-	152	-	-	-
Cc1nc(-c2nnc(SCC(=O)Nc3ccc(Cl)cc3)n2C)cs1	-	-	-	-	.	.	.
C/C(=N/NC(=O)c1cnccn1)c1cccs1	-	-	-	-	.	.	.
NC(=O)c1cnn(C2CCS(=O)(=O)C2)c1 (configuration not stated)	-	-	-	-	.	.	.
O=C(COc1ccc(Cl)cc1)Nc1ccc2c(c1)CCC2	75.0[inhibitor]	-	-	-	-	-	-
O=C(Cn1cc(/C=N/NC(=O)c2ccccc2Br)c2ccccc21)Nc1ccc(F)cc1	-	-	-	-	.	.	.
Cc1cn2c(nc1=O)OC1CC2OC1CO (configuration not stated)	-	-	-	-	.	.	.
Cn1ncc2c(NNC(=O)c3ccccc3Cl)ncnc21	129.0	-	-	-	-	-	-
O=C(NNC(=S)Nc1cccc(C(F)(F)F)c1)c1ccc(Cl)cc1Cl	162.0	-	-	-	-	-	-
CCN(CC)CCCN1C=C2C(=O)C(C)(OC(=O)C3CCCC3)C(=O)C=C2C=C1c1ccsc1 (configuration not stated)	-	-	-	-	.	.	.
CCOc1cc(/C=N/O)ccc1OCc1ccc(F)cc1	-	-	-	-	.	.	.
CN1CCN(c2ccccc2NC(=O)c2ccc(-c3ccc(Br)cc3)o2)CC1	-	-	-	-	.	.	.
CCN1C(=O)c2cccc3c(S(=O)(=O)NCCc4c[nH]c5ccccc45)ccc1c23	-	-	-	-	.	.	.

Assay outcomes: PubChem BioAssay, several laboratories
